Here are results for 37 molecules from ChEMBL document CHEMBL4011624, “The 1,2,4-Triazolo[4,3-a]pyrazin-3-one as a Versatile Scaffold for the Design of Potent Adenosine Human Receptor Antagonists. Structural Investigations to Target the A2A Receptor Subtype” (J Med Chem, 2017).

Test [1] addresses T1, Adenosine receptor A1 (Homo sapiens, UniProt P30542).
T1 sequence (P30542 whole entry): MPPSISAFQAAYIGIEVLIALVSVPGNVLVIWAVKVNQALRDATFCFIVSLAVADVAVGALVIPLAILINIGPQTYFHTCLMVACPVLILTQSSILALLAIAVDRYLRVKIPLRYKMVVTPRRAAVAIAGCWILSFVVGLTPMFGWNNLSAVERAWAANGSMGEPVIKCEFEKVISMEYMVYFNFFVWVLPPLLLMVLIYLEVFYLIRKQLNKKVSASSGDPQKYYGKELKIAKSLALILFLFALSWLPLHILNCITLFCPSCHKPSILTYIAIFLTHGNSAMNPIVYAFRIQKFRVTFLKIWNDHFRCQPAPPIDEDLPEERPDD
Kind of test: Displacement of [3H]CCPA from human adenosine receptor A1 expressed in CHO cell membranes after 3 hrs by microbeta scintillation counting method.

Test [2] addresses T2, Adenosine receptor A2a (Homo sapiens, UniProt P29274). The experiment in a line: Displacement of [3H]NECA from human adenosine receptor A2A expressed in CHO cell membranes after 3 hrs by microbeta scintillation counting method. (In general: Displacement assays read how much labelled ligand stays bound in the presence of the test substance.)
The target in test [3] is T3, Adenosine receptor A2b (Homo sapiens, UniProt P29275).
T3 sequence (P29275 whole entry): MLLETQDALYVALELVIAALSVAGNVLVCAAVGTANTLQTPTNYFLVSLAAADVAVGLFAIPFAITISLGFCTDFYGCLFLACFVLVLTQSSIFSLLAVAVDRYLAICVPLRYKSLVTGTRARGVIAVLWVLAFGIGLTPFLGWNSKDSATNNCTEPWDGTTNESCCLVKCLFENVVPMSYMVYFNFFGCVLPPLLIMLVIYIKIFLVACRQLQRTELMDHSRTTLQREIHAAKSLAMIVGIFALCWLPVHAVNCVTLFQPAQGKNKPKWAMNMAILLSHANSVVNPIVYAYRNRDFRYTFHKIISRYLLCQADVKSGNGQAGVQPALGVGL
Kind of test: Antagonist activity at human adenosine receptor A2B expressed in CHO cell membranes assessed as inhibition of NECA-induced increase of cAMP accumulation preincubated for 10 mins followed by NECA addition measured after 10 mins by GloSensor cAMP assay. The class given is functional, cell-based. The gist of the method: (§1)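 Receptors stably transfected in CHO cells. Antagonism read as inhibition of the NECA-stimulated rise in cAMP levels. IC50 values were derived from dose-response curves.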
For orientation: cAMP levels reflect the balance of adenylyl cyclase and phosphodiesterase activity.

In test [4] the target is T4, Adenosine receptor A3 (Homo sapiens, UniProt P0DMS8).
T4 sequence (P0DMS8 whole entry): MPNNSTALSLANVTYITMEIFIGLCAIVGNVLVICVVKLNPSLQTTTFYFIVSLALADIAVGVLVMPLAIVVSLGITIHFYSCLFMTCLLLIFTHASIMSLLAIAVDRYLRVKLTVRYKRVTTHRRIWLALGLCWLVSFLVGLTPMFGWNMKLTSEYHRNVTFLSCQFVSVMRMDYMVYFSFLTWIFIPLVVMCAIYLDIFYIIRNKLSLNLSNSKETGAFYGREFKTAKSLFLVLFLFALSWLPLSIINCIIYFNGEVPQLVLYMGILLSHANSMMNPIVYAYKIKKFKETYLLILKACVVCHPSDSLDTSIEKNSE
Kind of test: Displacement of [3H]HEMADO from human adenosine receptor A3 expressed in CHO cell membranes after 3 hrs by microbeta scintillation counting method.

The target of test [5] is T2, Adenosine receptor A2a. The experiment in a line: Antagonist activity at human adenosine receptor A2A expressed in CHO cell membranes assessed as inhibition of NECA-induced increase of cAMP accumulation preincubated for 10 mins followed by NECA addition measured after 10 mins by GloSensor cAMP assay. The test is classed as functional, cell-based. An outline of the steps:
as §1

Each structure is given as a SMILES string.

T2 sequence (P29274 whole entry): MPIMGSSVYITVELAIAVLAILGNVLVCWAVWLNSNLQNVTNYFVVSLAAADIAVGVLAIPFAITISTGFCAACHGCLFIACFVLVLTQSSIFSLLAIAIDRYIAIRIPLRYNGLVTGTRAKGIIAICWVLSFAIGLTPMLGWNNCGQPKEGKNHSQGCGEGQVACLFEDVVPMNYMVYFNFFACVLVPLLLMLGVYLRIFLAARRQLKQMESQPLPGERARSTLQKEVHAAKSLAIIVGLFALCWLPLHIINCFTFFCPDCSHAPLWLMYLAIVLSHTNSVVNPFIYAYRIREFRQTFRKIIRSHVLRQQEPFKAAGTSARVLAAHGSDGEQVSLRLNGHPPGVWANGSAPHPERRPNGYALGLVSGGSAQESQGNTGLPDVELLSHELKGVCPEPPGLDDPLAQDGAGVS

For orientation: Ki means a dissociation constant, usually derived from enzyme kinetics or from competition with a known ligand. Low values mean tighter binding, high ones weaker binding. The term IC50 denotes the concentration at which inhibition is half-maximal. Consider `Nc1nc(-c2ccccc2)cn2c(=O)n(-c3ccc([N+](=O)[O-])cc3)nc12`, for which the values for the Ki in test [1], in test [2] and in test [4] were 0.0081 µM, 0.402 µM and above 30 µM, respectively. In test [3], the half-inhibitory concentration (IC50) was above 30 µM.
For the molecule `COc1ccc(-n2nc3c(N)nc(C)cn3c2=O)cc1`, the figures for the Ki in test [1], in test [2] and in test [4] were 1.74 µM, 1.04 µM and 0.255 µM, respectively. For the same molecule, the IC50 in test [3] was above 30 µM.
For `C#CCOc1ccc(-c2cn3c(=O)n(-c4ccccc4)nc3c(N)n2)cc1` the same measures were above 30 µM, 0.0106 µM, above 30 µM and above 30 µM.
Consider `COc1ccc(-c2cn3c(=O)n(-c4ccccc4)nc3c(=O)[nH]2)cc1`, for which the inhibitory constant (Ki) in test [1], in test [2] and in test [4] was above 30 µM throughout. For the same molecule, the IC50 in test [3] was above 30 µM.
With `CC(C)Oc1ccc(-c2cn3c(=O)n(-c4ccccc4)nc3c(N)n2)cc1`, the Ki was above 30 µM in test [1], 0.0074 µM in test [2] and above 30 µM in test [4]. The IC50 in test [3] is above 30 µM.
In the case of `COc1ccccc1-n1nc2c(N)nc(-c3ccccc3)cn2c1=O`, the figures for the Ki in test [1], in test [2] and in test [4] were 0.247 µM, 0.309 µM and 0.392 µM, respectively. In addition, the 50% inhibitory concentration (IC50) in test [3] was above 30 µM.
For `COc1ccc(-n2nc3c(N)nc(-c4ccccc4)cn3c2=O)cc1` the same measures were 0.02 µM, 0.078 µM, 0.117 µM and above 30 µM.
With `Cc1cn2c(=O)n(-c3ccccc3)nc2c(=O)[nH]1`, the values for the inhibition constant (Ki) in test [1], in test [2] and in test [4] were above 30 µM, above 30 µM and 0.06 µM, respectively. For the same molecule, the IC50 in test [3] is above 30 µM.
With `Nc1nc(-c2ccc(OCc3ccccc3)cc2)cn2c(=O)n(-c3ccccc3)nc12`, the inhibition constant Ki in test [1] is 3.7 µM; in test [2], 0.708 µM; in test [4], above 30 µM. Moreover, the IC50 in test [3] was above 30 µM.
Take `Nc1nc(-c2ccccc2)cn2c(=O)n(-c3ccccc3)nc12`: the values for the Ki in test [1], in test [2] and in test [4] were 0.013 µM, 0.01 µM and 0.011 µM, respectively. For the same molecule, the IC50 in test [3] is above 30 µM.
For `Cc1cn2c(=O)n(-c3ccc(O)cc3)nc2c(=O)[nH]1`, the Ki was determined as 5.74 µM in test [1] and 0.229 µM in test [4]. Moreover, the IC50 in test [3] was above 30 µM.
Consider `Nc1nc(-c2ccc(OCC3CCC3)cc2)cn2c(=O)n(-c3ccccc3)nc12`, for which the Ki in test [1], in test [2] and in test [4] was above 30 µM each time. Besides, the IC50 in test [3] is above 30 µM.
For the molecule `Nc1ccc(-n2nc3c(N)nc(-c4ccccc4)cn3c2=O)cc1`, the Ki in test [1] came out at 0.0089 µM; in test [2], 3.48 µM; in test [4] it was 0.65 µM. For the same molecule, in test [3], the IC50 is above 30 µM.
On to `Cc1cn2c(=O)n(-c3ccccc3)nc2c(N)n1`, for which the Ki in test [1] was determined as 0.067 µM; in test [2] it was 0.485 µM; in test [4], 4.37 µM. In addition, the IC50 in test [3] was above 30 µM.
In the case of `CCOc1ccc(-c2cn3c(=O)n(-c4ccccc4)nc3c(N)n2)cc1`, the IC50 in test [5] was 0.098 µM; in test [3], above 30 µM. Besides, the Ki was above 30 µM in test [1], 0.0029 µM in test [2] and above 30 µM in test [4].
Take `COc1ccc(-n2nc3c(=O)[nH]c(C)cn3c2=O)cc1`: the Ki is above 30 µM in test [1], above 30 µM in test [2] and 0.05 µM in test [4]. For the same molecule, the IC50 in test [3] is above 30 µM.
In the case of `O=c1[nH]c(-c2cccc(O)c2)cn2c(=O)n(-c3ccccc3)nc12`, the Ki in test [1] was 0.698 µM; in test [2], 4.07 µM; in test [4] it was 1.05 µM. In addition, the IC50 in test [3] is above 30 µM.
With `COc1cccc(-c2cn3c(=O)n(-c4ccccc4)nc3c(=O)[nH]2)c1`, the Ki in test [1], in test [2] and in test [4] was above 30 µM throughout. Moreover, in test [3], the IC50 is above 30 µM.
On to `C#CCOc1cccc(-c2cn3c(=O)n(-c4ccccc4)nc3c(N)n2)c1`, for which the results for the inhibitory constant (Ki) in test [1], in test [2] and in test [4] were 0.045 µM, 0.0051 µM and 0.067 µM, respectively. In addition, the IC50 in test [3] is above 30 µM.
Regarding `COc1ccc(-n2nc3c(=O)[nH]c(-c4ccccc4)cn3c2=O)cc1`, the figures for the Ki in test [1], in test [2] and in test [4] were above 30 µM, above 30 µM and 0.214 µM, respectively. In test [3], the IC50 is above 30 µM.
As to `Cc1ccc(-c2cn3c(=O)n(-c4ccccc4)nc3c(=O)[nH]2)cc1`, the inhibition constant (Ki) in test [1], in test [2] and in test [4] was above 30 µM throughout. Moreover, in test [3], the IC50 is above 30 µM.
For the molecule `Cc1cn2c(=O)n(-c3ccc(O)cc3)nc2c(N)n1`, the results for the Ki in test [1], in test [2] and in test [4] were 1 µM, 1.32 µM and 5.16 µM, respectively. Further, the IC50 in test [3] was above 30 µM.
With `O=c1[nH]c(-c2ccccc2)cn2c(=O)n(-c3ccccc3)nc12`, the figures for the inhibition constant Ki in test [1], in test [2] and in test [4] were above 30 µM, above 30 µM and 0.096 µM, respectively. Also, the IC50 in test [3] was above 30 µM.
Regarding `Nc1nc(-c2cccc(O)c2)cn2c(=O)n(-c3ccccc3)nc12`, the results for the Ki in test [1], in test [2] and in test [4] were 0.014 µM, 0.0035 µM and 0.134 µM, respectively. For the same molecule, the IC50 in test [3] is above 30 µM.
For `O=c1[nH]c(-c2ccc(O)cc2)cn2c(=O)n(-c3ccccc3)nc12` the same measures were 0.616 µM, above 30 µM, 0.207 µM and above 30 µM.
On the same counts, the results for `Nc1nc(-c2ccc(OCC3CC3)cc2)cn2c(=O)n(-c3ccccc3)nc12` are above 30 µM, above 30 µM, above 30 µM and above 30 µM.
For the molecule `COc1ccccc1-n1nc2c(=O)[nH]c(-c3ccccc3)cn2c1=O`, the figures for the Ki in test [1], in test [2] and in test [4] were 2.14 µM, above 30 µM and 5.2 µM, respectively. In test [3], the IC50 is above 30 µM.
Take `Cc1ccc(-c2cn3c(=O)n(-c4ccccc4)nc3c(N)n2)cc1`: the Ki in test [1], in test [2] and in test [4] was above 30 µM in each case. The IC50 in test [3] is above 30 µM.
Turning to `Nc1ccc(-n2nc3c(=O)[nH]c(-c4ccccc4)cn3c2=O)cc1`, the Ki came out at 0.247 µM in test [1], 0.415 µM in test [2] and 0.063 µM in test [4]. In addition, the IC50 in test [3] is above 30 µM.
For `Nc1nc(-c2ccc(O)cc2)cn2c(=O)n(-c3ccccc3)nc12` the same measures were 0.045 µM, 0.045 µM, 0.053 µM and above 30 µM.
With `O=c1[nH]c(-c2ccccc2)cn2c(=O)n(-c3ccc(O)cc3)nc12`, the Ki in test [1] worked out at 0.129 µM; in test [2], 0.387 µM; in test [4], 0.00037 µM. In addition, in test [3], the IC50 is above 30 µM.
Regarding `CCCOc1ccc(-c2cn3c(=O)n(-c4ccccc4)nc3c(N)n2)cc1`, the inhibitory constant (Ki) in test [1] and in test [4] was above 30 µM in each case. In addition, in test [3], the IC50 was above 30 µM.
`Nc1nc(-c2cccc(OCc3ccccc3)c2)cn2c(=O)n(-c3ccccc3)nc12`: the Ki in test [1], in test [2] and in test [4] was above 30 µM each time. In test [3], the IC50 was above 30 µM.
In the case of `O=c1[nH]c(-c2ccccc2)cn2c(=O)n(-c3ccccc3O)nc12`, the Ki in test [1] is 1.48 µM; in test [2], above 30 µM; in test [4], 21.6 µM. For the same molecule, the IC50 in test [3] is above 30 µM.
In the case of `Nc1nc(-c2ccccc2)cn2c(=O)n(-c3ccccc3O)nc12`, the Ki amounted to 0.047 µM in test [2] and 1.56 µM in test [4]. In test [3], the IC50 is above 30 µM.
For `COc1cccc(-c2cn3c(=O)n(-c4ccccc4)nc3c(N)n2)c1`, the inhibitory constant (Ki) in test [1] turned out to be 0.044 µM; in test [2], 0.0068 µM; in test [4], 0.042 µM. The concentration for half-maximal inhibition (IC50) in test [3] is above 30 µM.
For `Nc1nc(-c2ccccc2)cn2c(=O)n(-c3ccc(O)cc3)nc12` the same measures were 0.018 µM, 0.138 µM, 0.429 µM and above 30 µM.
